Source: ChEMBL document CHEMBL1151261, “Antineoplastic agents. 509: synthesis of fluorcombstatin phosphate and related 3-halostilbenes(1)” (J Nat Prod, 2005)
Values after ≈ are worked out from the molar mass of the structure shown. Active and inactive are the calls of the source. The calls are words filed in the database; no cut-off is given here.

Tests used:
HUVEC [1] = test: Induction of microtubule damage in HUVEC at 1 uM after 2 hrs; type: functional, cell-based; conditions: Homo sapiens
How it was run: (§1)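 Primary HUVECs from umbilical cords grown in M199 with 20% human serum, CD31-authenticated. About 3×10^4 cells on gelatin-coated coverslips, 24 h at 37 °C, then compound from DMSO for 30 min to 4 h, in duplicate. Cells methanol-fixed, stained with anti-α-tubulin and TRITC secondary plus Hoechst, imaged by confocal microscopy and scored for microtubule damage.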

HUVEC [2] = test: Induction of microtubule damage in HUVEC at 1 uM after 4 hrs; type: functional, cell-based; conditions: Homo sapiens; how it was run: as §1
SF-268 = test: Cytotoxicity against human SF268 cells after 48 hrs by sulforhodamine B assay; type: functional; conditions: SF-268, 48 h
How it was run: (§2)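 Human tumor lines exposed to compound for 48 h, then fixed with trichloroacetic acid and stained with sulforhodamine B (NCI standard protocol); optical density read on a microplate reader. GI50 is the concentration giving a 50% reduction in net protein increase, calculated from optical density data.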

HUVEC [3] = test: Induction of microtubule damage in HUVEC at 1 uM after 30 mins; type: functional, cell-based; conditions: Homo sapiens; how it was run: as §1
Micrococcus luteus = test: Antimicrobial activity against Micrococcus luteus Presque Isle 456 after 24 hrs by broth microdilution assay; type: functional
How it was run: (§3)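 NCCLS bacterial broth microdilution (M7-A5). Overnight colonies diluted to about 5×10^5 CFU/mL final; 2-fold compound dilutions (DMSO stock) in cation-adjusted Mueller Hinton II broth; DMSO turbidity control; 35 °C without agitation, 24 h. MIC = lowest concentration with optically clear wells.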

DU-145 = test: Cytotoxicity against human DU145 cells after 48 hrs by sulforhodamine B assay; type: functional; conditions: DU-145, 48 h; how it was run: as §2
[4] = test system: Stenotrophomonas maltophilia; test: Antimicrobial activity against Stenotrophomonas maltophilia ATCC 13637 at 64 ug/mL after 24 hrs by broth microdilution assay; type: functional, organism-based; how it was run: as §3
MCF7 = test: Cytotoxicity against human MCF7 cells after 48 hrs by sulforhodamine B assay; type: functional; conditions: MCF7, 48 h; how it was run: as §2
KM-20L2 = test: Cytotoxicity against human KM20L2 cells after 48 hrs by sulforhodamine B assay; type: functional; conditions: KM-20L2, 48 h; how it was run: as §2
Neisseria gonorrhoeae = test: Antimicrobial activity against Neisseria gonorrhoeae ATCC 49226 after 24 hrs by broth microdilution assay; type: functional; conditions: ATCC 49226, 24 h
How it was run: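 Neisseria tested by NCCLS broth microdilution in gonococcal typing broth. Final inoculum about 5×10^5 CFU/mL; 2-fold compound dilutions from DMSO; DMSO turbidity control; 37 °C with 5% CO₂ without agitation, 24 h. MIC = lowest concentration with no visible growth.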

Escherichia coli = test: Antimicrobial activity against Escherichia coli ATCC 25922 at 64 ug/mL after 24 hrs by broth microdilution assay; type: functional, organism-based; how it was run: as §3
HUVEC [5] = test: Induction of microtubule depolymerization in HUVEC at 10 uM after 1 hr; type: functional, cell-based; conditions: Homo sapiens; how it was run: as §1
[6] = Inhibition of tubulin polymerization
How it was run: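 Turbidimetry at 350 nm. Compound at varying concentrations preincubated with 10 μM (1.0 mg/mL) purified tubulin, chilled on ice, then 0.4 mM GTP added and polymerization followed at 30 °C. Extent of polymerization at 20 min measured.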

HUVEC [7] = test: Induction of microtubule depolymerization in HUVEC at 10 uM after 2 hrs; type: functional, cell-based; conditions: Homo sapiens; how it was run: as §1
HUVEC [8] = test: Induction of microtubule damage in HUVEC at 1 uM after 1 hr; type: functional, cell-based; conditions: Homo sapiens; how it was run: as §1
Streptococcus pneumoniae = test: Antimicrobial activity against Streptococcus pneumoniae ATCC 6303 after 24 hrs by broth microdilution assay; type: functional; conditions: ATCC 6303, 24 h
How it was run: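 Streptococcus tested by NCCLS broth microdilution in cation-adjusted MHII broth with 3% lysed horse blood. Final inoculum about 5×10^5 CFU/mL; 2-fold compound dilutions from DMSO; DMSO turbidity control; 35 °C without agitation, 24 h. MIC = lowest concentration with no visible growth.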

HUVEC [9] = test: Induction of microtubule depolymerization in HUVEC at 10 uM after 30 mins; type: functional, cell-based; conditions: Homo sapiens; how it was run: as §1
Staphylococcus aureus [10] = test: Antimicrobial activity against Staphylococcus aureus ATCC 29213 at 64 ug/mL after 24 hrs by broth microdilution assay; type: functional, organism-based; how it was run: as §3
HUVEC [11] = test: Reduction of junction numbers in HUVEC at 0.001 ug/mL; type: functional, cell-based; conditions: Homo sapiens
How it was run: (§4)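 Matrigel cord formation (NCI DTP protocol). Commercial HUVECs in EGM-2; Matrigel polymerized 15 min at RT then 30 min at 37 °C; 100 μL of 2×10^5 cells/mL plus compound solution; 24 h incubation. Imaged by inverted microscope; cord length and junction number compared with untreated controls.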

[12] = Displacement of [3H]colchicine from tubulin
How it was run: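 [3H]colchicine binding with 1.0 μM tubulin, 5.0 μM [3H]colchicine and inhibitor at 1.0 μM.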

BXPC-3 = test: Cytotoxicity against human BxPC3 cells after 48 hrs by sulforhodamine B assay; type: functional; conditions: BXPC-3, 48 h; how it was run: as §2
HUVEC [13] = test: Reduction of cord length in HUVEC at 0.01 ug/mL; type: functional, cell-based; conditions: Homo sapiens; how it was run: as §4
Candida albicans = test: Antimicrobial activity against Candida albicans ATCC 90028 at 64 ug/mL after 48 hrs by broth microdilution assay; type: functional, organism-based
How it was run: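 Yeast NCCLS broth microdilution (M27-A). Inoculum 0.5 to 2.5×10^3 CFU/mL; 2-fold dilutions in 0.165 M MOPS-buffered RPMI 1640, pH 7.0; compound from DMSO, DMSO-only turbidity control; 35 °C without agitation; read at 48 h (Candida). MIC = lowest concentration giving no visible growth.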

HUVEC [14] = test: Reduction of junction numbers in HUVEC at 0.01 ug/mL; type: functional, cell-based; conditions: Homo sapiens; how it was run: as §4
NCI-H460 = test: Cytotoxicity against human NCI-H460 cells after 48 hrs by sulforhodamine B assay; type: functional; conditions: NCI-H460, 48 h; how it was run: as §2
[15] = Cytotoxicity against HUVEC; type: cell-based; conditions: human, HUVEC cells; read-out: ED50 (the source's name)
How it was run: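 Commercial HUVECs grown in EGM-2 medium. Growth measured by the sulforhodamine B assay: 48 h exposure, TCA fixation, SRB stain, optical density read. ED50 = concentration giving 50% inhibition, taken from plotted data.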

Enterobacter cloacae = test: Antimicrobial activity against Enterobacter cloacae ATCC 13047 at 64 ug/mL after 24 hrs by broth microdilution assay; type: functional, organism-based; how it was run: as §3
Cryptococcus neoformans = test: Antimicrobial activity against Cryptococcus neoformans ATCC 90112 after 72 hrs by broth microdilution assay; type: functional; conditions: ATCC 90112, 72 h
How it was run: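 Yeast NCCLS broth microdilution (M27-A). Inoculum 0.5 to 2.5×10^3 CFU/mL; 2-fold dilutions in 0.165 M MOPS-buffered RPMI 1640, pH 7.0; compound from DMSO, DMSO-only turbidity control; 35 °C without agitation; read at 72 h (Cryptococcus). MIC = lowest concentration giving no visible growth.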

HUVEC [16] = test: Reduction of cord length in HUVEC at 0.001 ug/mL; type: functional, cell-based; conditions: Homo sapiens; how it was run: as §4
Enterococcus faecalis = test: Antimicrobial activity against Enterococcus faecalis ATCC 29212 at 64 ug/mL after 24 hrs by broth microdilution assay; type: functional, organism-based; how it was run: as §3
HUVEC [17] = test: Induction of microtubule depolymerization in HUVEC at 10 uM after 4 hrs; type: functional, cell-based; conditions: Homo sapiens; how it was run: as §1
P388 = test: Cytotoxicity against mouse P388 cells after 48 hrs by Coulter particle counting; conditions: P388, 48 h, read-out: ED50 (the source's name)
Staphylococcus aureus [18] = test: Antimicrobial activity against Staphylococcus aureus ATCC 29213 after 24 hrs by broth microdilution assay; type: functional; conditions: ATCC 29213, 24 h; how it was run: as §3

Compound: COc1ccc(/C=C\c2cc(F)c(OC)c(OC)c2)cc1O [FLUORCOMBSTATIN]
- Activity (HUVEC [1]): Active
- Activity (HUVEC [2]): Active
- GI50 (SF-268): < 0.0016 µg/mL
- Activity (HUVEC [3]): Active
- MIC (Micrococcus luteus): 32 µg/mL (≈ 105 µM)
- GI50 (DU-145): 0.0019 µg/mL (≈ 0.00624 µM)
- Activity [4]: inactive
- GI50 (MCF7): < 0.0027 µg/mL
- GI50 (KM-20L2): > 1 µg/mL
- MIC (Neisseria gonorrhoeae): 32 µg/mL (≈ 105 µM)
- Activity (Escherichia coli): inactive
- Activity (HUVEC [5]): Active
- IC50 [6]: 1500 nM
- Activity (HUVEC [7]): Active
- Activity (HUVEC [8]): Active
- MIC (Streptococcus pneumoniae): 64 µg/mL (≈ 210 µM)
- Activity (HUVEC [9]): Active
- Activity (Staphylococcus aureus [10]): inactive
- Activity (HUVEC [11]): Active
- Activity [12]: 75%
- GI50 (BXPC-3): 0.745 µg/mL (≈ 2.45 µM)
- Activity (HUVEC [13]): Active
- Activity (Candida albicans): inactive
- Activity (HUVEC [14]): Active
- GI50 (NCI-H460): < 0.0032 µg/mL
- CC50 [15]: 0.25 ng/mL (≈ 0.000822 µM)
- Activity (Enterobacter cloacae): inactive
- MIC (Cryptococcus neoformans): 64 µg/mL (≈ 210 µM)
- Activity (HUVEC [16]): Active
- Activity (Enterococcus faecalis): inactive
- Activity (HUVEC [17]): Active
- EC50 (P388): < 0.002 µg/mL

Compound: COc1ccc(/C=C/c2cc(F)c(OC)c(OC)c2)cc1O
- GI50 (SF-268): 0.35 µg/mL (≈ 1.15 µM)
- MIC (Micrococcus luteus): 16 µg/mL (≈ 52.6 µM)
- GI50 (DU-145): 0.18 µg/mL (≈ 0.591 µM)
- Activity [4]: inactive
- GI50 (MCF7): 0.051 µg/mL (≈ 0.168 µM)
- GI50 (KM-20L2): 0.53 µg/mL (≈ 1.74 µM)
- MIC (Neisseria gonorrhoeae): 8 µg/mL (≈ 26.3 µM)
- Activity (Escherichia coli): inactive
- MIC (Streptococcus pneumoniae): 64 µg/mL (≈ 210 µM)
- GI50 (BXPC-3): 2.2 µg/mL (≈ 7.23 µM)
- Activity (Candida albicans): inactive
- GI50 (NCI-H460): 0.18 µg/mL (≈ 0.591 µM)
- Activity (Enterobacter cloacae): inactive
- MIC (Cryptococcus neoformans): 64 µg/mL (≈ 210 µM)
- MIC (Staphylococcus aureus [18]): 32 µg/mL (≈ 105 µM)
- Activity (Enterococcus faecalis): inactive
- EC50 (P388): 0.253 µg/mL (≈ 0.831 µM)
